Screening results from PubChem.
Shown are actives, neighbours in structure and some others; about 2.1% of the full set was active somewhere.
Runt-CBFb FRET – blocks binding of human RUNX1 Runt domain to CBFb; Cerulean-Runt/Venus-CBFb FRET ratio 530/480, 1 h; inhibition, % at 20 µM; AID 1496; actives 0.46% (n = 220,000);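 active = inhibition over about 50% at 20 µM in the single-dose screen, limit read from the data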;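 note: 0% = DMSO wells and 100% = excess unlabeled CBFb competitor control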
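Measured by: fluorescence energy transfer, 422 nm excitation, 530/480 nm emission; test system: Cerulean-tagged RUNX1 Runt domain (FRET donor) fusion protein; buffer or medium: Tris pH 7.5 buffer with BSA; compound: one dose, 20 µM compound, 1% DMSO; times: two 1 h room-temperature incubations shielded from light; benchmarks: unlabeled CBFb 5 µM, positive control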
L929 necroptosis – L929 zVAD cell death inhibition; actives 0.38% (n = 220,000); viability rescue, % at 10 µM; AID 1377; L929 zVAD necroptosis rescue, ATP luminescence, 24 h; with zVAD 60 µM;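 active = activation, scaled between plate controls, above about 75%, limit read from the data; inactive = activation under that limit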;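 note: 0% = zVAD with DMSO and 100% = DMSO alone without zVAD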
Runt-SMMHC FRET – Runt domain-CBFb-SMMHC interaction inhibition. Cerulean-Runt/Venus-CBFb-SMMHC FRET ratio 530/480, 1 h. inhibition, % at 20 µM. actives 0.74% (n = 220,000). AID 1434;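 active = mean inhibition across duplicate retests at 20 µM reaching about 50%, limit read from the data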;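 note: 0% = DMSO wells and 100% = wells with excess untagged CBFb-SMMHC; inhibitors lower the FRET ratio by blocking Runt binding to CBFb-SMMHC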
TNF necrop inh – blocks TNF-alpha induced death of Jurkat FADD-/- cells; Jurkat FADD-/- TNF necroptosis rescue, ATP luminescence, 24 h; 0 = TNF only, 100 = no-TNF cells; activation (protection from cell death), % at 10 µM; actives 0.068% (n = 220,000); AID 463075;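 active = activation, meaning protection from cell death, of at least 50% relative to plate controls; inactive = activation below 50%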;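 note: necroptosis triggered by 40 ng/mL TNF-alpha added together with compound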
RanGTP-Imp inh – disruptors of Ran-importin-beta complex formation – biochemical, FRET, CFP-Ran, YFP-importin-beta, homogeneous, primary screen; actives 1.1% (n = 300,000); inhibition, % (test concentration not listed); cell-free CFP-Ran/YFP-importin-beta FRET ratio; AID 2216;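 active = more than half of the replicate wells show a fall in the fluorescence ratio signal beyond about 16%, limit read from the data, passing the limit was not always enough; inconclusive = exactly half of the replicate wells pass the set limit; inactive = fewer than half of replicates pass the limit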;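 note: 0% = DMSO wells and 100% = Ran loaded with GDP instead of GTP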
Hck Nef HTS – inhibitors of human Hck kinase activated by Nef; Recombinant Hck-YEEI plus Nef, Z-Lyte FRET kinase assay; inhibition, % at 20 µM; actives 0.68% (n = 220,000);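 active = Hck-Nef kinase inhibition above about 50%, limit read from the data; inactive = inhibition below that limit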;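 note: 0% = DMSO with Hck plus Nef and 100% = Hck alone without Nef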
Target sequence (P08631 whole entry, looked up): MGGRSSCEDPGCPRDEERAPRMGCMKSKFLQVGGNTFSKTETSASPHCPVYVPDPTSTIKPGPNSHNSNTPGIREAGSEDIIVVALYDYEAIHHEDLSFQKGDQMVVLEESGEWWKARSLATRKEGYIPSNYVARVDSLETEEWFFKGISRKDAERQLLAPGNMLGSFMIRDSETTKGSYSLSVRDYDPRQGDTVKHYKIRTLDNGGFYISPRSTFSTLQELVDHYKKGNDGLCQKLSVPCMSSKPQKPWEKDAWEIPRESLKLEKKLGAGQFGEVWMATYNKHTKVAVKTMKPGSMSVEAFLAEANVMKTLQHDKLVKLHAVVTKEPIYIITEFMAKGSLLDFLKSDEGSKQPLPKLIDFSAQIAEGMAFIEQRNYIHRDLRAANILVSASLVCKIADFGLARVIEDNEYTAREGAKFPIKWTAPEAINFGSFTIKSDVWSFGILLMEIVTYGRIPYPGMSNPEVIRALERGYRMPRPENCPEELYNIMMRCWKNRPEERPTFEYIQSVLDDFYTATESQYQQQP
Starred values were filed as active, the others as inactive; ? = inconclusive; nt = no result given; + = active, no number.

SMILES | Runt-CBFb FRET | L929 necroptosis | Runt-SMMHC FRET | TNF necrop inh | RanGTP-Imp inh | Hck Nef HTS
O=c1[nH]c2ccccc2nc1N1CCOCC1 | -1 | 1 | -1 | -1 | -2 | -2
COCCNC(=O)/C(C#N)=C/c1ccc(-c2ccc(S(=O)(=O)N3CCOCC3)cc2)o1 | 9 | 1 | 24 | 2 | 15* | 2
CN1CCc2c(sc3nc(SCC(=O)NCc4ccco4)n(-c4ccccc4)c(=O)c23)C1 | nt | nt | nt | nt | 25* | nt
COc1c(OC)c2[nH]c(=O)cc3c4ccccc4n(c1=O)c23 | nt | nt | nt | nt | 157* | nt
COc1ccc2c(c1)CC/C(=C/c1ccco1)C2=O | 10 | 1 | -35 | -1 | -2 | 12
CCN1CCc2c(sc(NC(=S)NC(=O)c3ccco3)c2C(N)=O)C1 | 12 | 0 | 58* | -2 | 163* | -42
CN1CCc2c(sc(NC(=O)CS(=O)(=O)c3ccc(F)cc3)c2C(N)=O)C1 | nt | nt | nt | nt | 163* | nt
CC(=O)c1ccc2c(c1)c(C#N)c1ccccc1[n+]2[O-] | nt | nt | nt | nt | 68* | nt
COc1ccc(/C=C/c2nnc(NC(=O)COc3ccc(C)cc3)s2)cc1 | 2 | 4 | 6 | 1 | 0 | 6
O=C(N/C(=C/c1cccc(Br)c1)c1nc(=S)[nH][nH]1)c1ccccc1 | 0 | 0 | 6 | -10 | 5 | 4
O=C(NCc1ccncc1)C(=O)NCC1OCCN1S(=O)(=O)c1cc(F)ccc1F (stereo unspecified) | nt | nt | nt | nt | -5 | nt
CSc1nc2ccccc2cc1/C=C(\C#N)c1cccc(Cl)c1 | 3 | 1 | 15 | -15 | -1 | 2
CN(C)CCNC(=O)Nc1ccc(F)cc1F | 1 | 2 | -5 | 0 | -2 | 3
O=C(CCc1ccc(S(=O)(=O)N2CCOCC2)cc1)Nc1nc(COc2ccccc2)cs1 | -1 | 0 | -2 | -12 | 2 | 4
COc1cc(/C=N/OCC(=O)Nc2cc(C)cc(C)c2)ccc1OCc1ccc(Cl)cc1 | 4 | 7 | 18 | 3 | 26* | -2
CCOC(=O)c1c(NC(=O)C(F)(OC)C(F)(F)F)sc2c1CCN(C)C2 (stereo unspecified) | 84* | 0 | 62* | 1 | 76* | 9
Cc1ccc(CNC(=O)c2cc3c(=O)n4ccccc4nc3n(Cc3ccco3)c2=N)cc1 | 88* | nt | 39 | nt | 78* | nt
CCOC(=O)C1(Cc2cccc(OC)c2)CCN(Cc2cccnc2)CC1 | nt | 2 | nt | 1 | 56* | 15
COc1ccc(C2C3=C(CC(C)(C)CC3=O)N(CCN3CCOCC3)C3=C2C(=O)CC(C)(C)C3)cc1 | 91* | 0 | 81* | 0 | 71* | 13
CC1CCc2c(sc(Nc3nc4c(F)cccc4s3)c2C(N)=O)C1 (stereo unspecified) | 127* | 4 | 86* | 0 | 170* | 10
CCc1nc(SCC(=O)O)c(C#N)cc1C | -1 | 0 | -6 | 0 | 2 | 1
N=c1c(C(=O)NCc2ccc(F)cc2)cc2c(=O)n3ccccc3nc2n1Cc1ccco1 | 69* | 0 | nt | -8 | 3 | -5
CCc1ccc(NC(=O)CSc2nnc(CNC(=O)c3cccs3)o2)cc1 | nt | nt | nt | nt | -1 | nt
CCOC(=O)c1cc2c(=O)n3cc(C)ccc3nc2n(Cc2cccnc2)c1=N | 10 | nt | 42 | nt | nt | nt
CCCCCCn1cc(C(=O)OCC)c(=O)c2cc(F)c(F)cc21 | 4 | 0 | 4 | -2 | -1 | 17
SMILES | Runt-CBFb FRET | L929 necroptosis | Runt-SMMHC FRET | TNF necrop inh | RanGTP-Imp inh | Hck Nef HTS
O=C(COc1ccc2ccccc2c1)Nc1cccc2c1C(=O)NC2=O | -13 | -1 | -48 | 0 | 1 | 60*
Cc1ccc(C)c(NC(=O)CSc2nc3nc(-c4cccs4)cc(C(F)(F)F)c3c(=O)[nH]2)c1 | 6 | 1 | 6 | 0 | 7 | 49
CCc1ccc2nc(NC(=O)Cn3cnc4ccccc4c3=O)sc2c1 | 4 | 0 | 3 | 0 | 2 | 55*
Cc1ccccc1CSCC(=O)NCc1ccco1 | 0 | 1 | 0 | 0 | -1 | 6
COc1ccc(Cl)cc1NC(=O)CN(C)C(C)C(=O)NC(=O)NC1CCCCC1 (stereo unspecified) | nt | nt | nt | nt | 0 | nt
O=c1oc2c(CN3CCOCC3)c(O)c(Cl)cc2c2c1CCC2 | 104* | 0 | 176* | 0 | nt | 158*
C=CCO/N=C(/CCC)C1=C(N)CC(C)(C)CC1=O | -2 | 5 | 1 | 0 | nt | 18
CCOP(=O)(c1ccc(N(C)C)cc1)C(O)c1ccc(OC)cc1 (stereo unspecified) | nt | nt | nt | nt | 7 | nt
CCCCCn1c(=O)[nH]c2cc(C(=O)NCCCN(C)Cc3ccccc3)ccc2c1=O | 3 | 1 | -1 | 0 | 5 | 18
Cc1cccc(N(Cc2ccccc2)C(=O)c2ccc(CS(C)(=O)=O)cc2)c1 | nt | nt | nt | nt | 5 | nt
CCNC(=O)C1CC(=O)N(CC)C(=Nc2cc(Cl)c(O)c(Cl)c2)S1 (stereo unspecified) | 3 | 0 | 6 | -2 | -5 | 1
COc1cccc(NC(=S)N(Cc2ccc(Cl)cc2)Cc2ccc(C(=O)O)cc2)c1 | -1 | 0 | -1 | 0 | -3 | 1
CC(CCC(=O)O)C1CC[C@@]2(C)C3C(=O)CC4C(C)(C)C(O)CC[C@]4(C)C3C(=O)C[C@]12C (stereo partly specified) | 2 | 0 | 0 | 2 | 5 | 4
COC(=O)c1ccc2nc(NC(=O)C(C)C)sc2c1 | -1 | 8 | -2 | 2 | 30* | 16
S=C(NCCc1ccccc1)Nc1ccc(Br)cn1 | -2 | -1 | 10 | -2 | nt | -12
CC(C)N(C(=O)CS(=O)(=O)c1ccc(Cl)c(Cl)c1)C(C)C | -2 | 1 | 4 | 0 | ? | 3
CSc1nc(-c2ccccc2)nc(N2CCCC2)c1C(C)=O | -1 | 0 | -1 | -1 | 1 | 8
CC(C)=N/N=C1/NC(=O)C(CC(=O)Nc2cc(Cl)ccc2C)S1 (stereo unspecified) | -1 | 0 | 2 | 2 | 0 | 1
Cc1cc(=O)oc2cc(NS(=O)(=O)c3ccccc3)ccc12 | 38 | 0 | 91* | 2 | 3 | 114*
CCCCC1CCC(C(=O)NCc2ccc3c(c2)OCO3)CC1 (stereo unspecified) | 1 | -1 | -1 | 0 | 92* | -2
CN1CCc2c(sc(NC(=O)Cc3ccc(F)cc3)c2C(N)=O)C1 | nt | nt | nt | nt | 131* | nt
Cc1ccc(CCNS(=O)(=O)c2cc3c(cc2Cl)NC(=O)CO3)cc1 | nt | nt | nt | nt | -4 | nt
Cc1ccc(N2CC(NS(=O)(=O)c3cccnc3)CC2=O)cc1C (stereo unspecified) | nt | nt | nt | nt | 32* | nt
NC(=O)c1cc2ccc(O)cc2oc1=NCc1ccccc1 | 5 | 6 | 83* | 2 | 181* | 104*
CCCCCCc1cc2cc(C(=O)Nc3cccc(OC)c3)c(=O)oc2cc1O | 143* | 5 | 63* | -2 | 156* | 53*
